Measured values taken from ChEMBL document CHEMBL1129261, “De novo antimicrobial peptides with low mammalian cell toxicity” (1996).
≈ marks a conversion by molar mass, not a printed value.

Tests used:
Staphylococcus aureus = assay: Compound was evaluated for antibacterial activity against Staphylococcus aureus; assay type: functional
Outline: (§1)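 Broth microdilution MIC against E. coli ATCC 25922, P. aeruginosa ATCC 27853, S. aureus ATCC 25723. Cultures grown to midlog phase in nutrient broth, standardized to 0.5 McFarland, diluted to 5 × 10^4 cells per well. Equal volume of peptide added, 1:2 serial dilutions giving 256-2 µg/mL in medium. MIC is the lowest concentration with no turbidity […]. Median of three to seven tests.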

Pseudomonas aeruginosa = assay: Compound was evaluated for antibacterial activity against Pseudomonas aeruginosa; assay type: functional; outline: as §1
Mus musculus = species: Mus musculus; assay: (§2) Compound was tested for sublethal concentrations in 3T3 mouse fibroblast lysis.; assay type: functional
Outline: (§3)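 Mouse 3T3 fibroblast monolayers, 1 day old (about 1 × 10^4 cells/well), in MEM. Peptide applied as 2-fold serial dilutions in MEM, 30 min at 37 °C alongside untreated controls. Cells then stained with 0.2% trypan blue and viewed by light microscopy. Sublethal dose is the highest dilution in which only 1-10 adherent cells stay unstained.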

Homo sapiens = species: Homo sapiens; assay: Compound was measured for sublethal concentrations (uM) in Human erythrocytes; assay type: functional
Outline: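 Human erythrocytes (1 × 10^5 per well) incubated at 37 °C for 30 min with peptide. Peptide was dissolved in serum-free MEM and diluted 2-fold serially. Sublethal concentration is the highest dilution […]. A "greater than" entry means slight hemolysis at the highest concentration tested.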

Escherichia coli = assay: Compound was evaluated for antibacterial activity against Escherichia coli; assay type: functional; outline: as §1
NIH3T3 = assay: as §2; assay type: functional, cell-based; outline: as §3

Molecule	MIC (Staphylococcus aureus) [µM]	MIC (Pseudomonas aeruginosa) [µM]	Concentration (Mus musculus) [µM]	Concentration (Homo sapiens) [µM]	MIC (Escherichia coli) [µM]	Concentration (NIH3T3) [µM]
CC(C)C[C@H](NC(=O)[C@H](CCCCN)NC(=O)[C@H](CCCCN)NC(=O)[C@H](C)NC(=O)[C@H](CC(C)C)NC(=O)[C@H](CCCCN)NC(=O)[C@H](C)NC(=O)[C@H](CC(C)C)NC(=O)[C@H](CCCCN)NC(=O)[C@H](CCCCN)NC(=O)[C@H](C)NC(=O)[C@H](CC(C)C)NC(=O)[C@H](CCCCN)NC(=O)[C@H](C)NC(=O)[C@H](CC(C)C)NC(=O)[C@H](CCCCN)NC(=O)[C@H](CCCCN)NC(=O)[C@H](C)NC(=O)[C@H](CC(C)C)NC(=O)[C@@H](N)CCCCN)C(=O)N[C@@H](C)C(=O)O	4 (≈ 9.11 µg/mL)	4 (≈ 9.11 µg/mL)	11	> 250	4 (≈ 9.11 µg/mL)	
CC(C)C[C@H](NC(=O)[C@H](C)NC(=O)[C@H](CCCCN)NC(=O)[C@H](CC(C)C)NC(=O)[C@H](C)NC(=O)[C@H](CCCCN)NC(=O)[C@H](CCCCN)NC(=O)[C@H](CC(C)C)NC(=O)[C@H](C)NC(=O)[C@H](CCCCN)NC(=O)[C@H](CC(C)C)NC(=O)[C@H](C)NC(=O)[C@H](CCCCN)NC(=O)[C@H](CCCCN)NC(=O)[C@H](CC(C)C)NC(=O)[C@H](C)NC(=O)[C@H](CCCCN)NC(=O)[C@H](CC(C)C)NC(=O)[C@H](C)NC(=O)[C@@H](N)CCCCN)C(=O)N[C@@H](CCCCN)C(=O)O	8 (≈ 18.2 µg/mL)	4 (≈ 9.11 µg/mL)			4 (≈ 9.11 µg/mL)	11
CC(C)C[C@H](NC(=O)[C@H](CCCCN)NC(=O)[C@H](C)NC(=O)[C@H](CC(C)C)NC(=O)[C@H](CCCCN)NC(=O)[C@H](CCCCN)NC(=O)[C@H](C)NC(=O)[C@H](CC(C)C)NC(=O)[C@H](CCCCN)NC(=O)[C@H](C)NC(=O)[C@H](CC(C)C)NC(=O)[C@H](CCCCN)NC(=O)[C@H](CCCCN)NC(=O)[C@H](C)NC(=O)[C@H](CC(C)C)NC(=O)[C@H](CCCCN)NC(=O)[C@H](C)NC(=O)[C@H](CC(C)C)NC(=O)[C@@H](N)CCCCN)C(=O)N[C@@H](C)C(=O)N[C@@H](CCCCN)C(=O)O	4 (≈ 9.11 µg/mL)	4 (≈ 9.11 µg/mL)	9	> 520	4 (≈ 9.11 µg/mL)	
CC(C)C[C@H](NC(=O)[C@H](CCCCN)NC(=O)[C@H](C)NC(=O)[C@H](CC(C)C)NC(=O)[C@H](CCCCN)NC(=O)[C@H](CCCCN)NC(=O)[C@H](C)NC(=O)[C@H](CC(C)C)NC(=O)[C@H](CCCCN)NC(=O)[C@H](C)NC(=O)[C@H](CC(C)C)NC(=O)[C@@H](N)CCCCN)C(=O)N[C@@H](C)C(=O)N[C@@H](CCCCN)C(=O)O	6 (≈ 9.14 µg/mL)	6 (≈ 9.14 µg/mL)	> 517	> 750	6 (≈ 9.14 µg/mL)	
CC[C@H](C)[C@H](NC(=O)CN)C(=O)NCC(=O)N[C@@H](C)C(=O)N[C@H](C(=O)N[C@@H](CC(C)C)C(=O)N[C@@H](CCCCN)C(=O)N[C@H](C(=O)N[C@@H](CC(C)C)C(=O)N[C@H](C(=O)N[C@H](C(=O)NCC(=O)N[C@@H](CC(C)C)C(=O)N1CCC[C@H]1C(=O)N[C@@H](C)C(=O)N[C@@H](CC(C)C)C(=O)N[C@H](C(=O)N[C@@H](CO)C(=O)N[C@@H](Cc1c[nH]c2ccccc12)C(=O)N[C@H](C(=O)N[C@@H](CCCCN)C(=O)N[C@@H](CCCNC(=N)N)C(=O)N[C@@H](CCCCN)C(=O)N[C@@H](CCCNC(=N)N)C(=O)N[C@@H](CCC(N)=O)C(=O)N[C@@H](CCC(N)=O)C(N)=O)[C@@H](C)CC)[C@@H](C)CC)[C@@H](C)O)[C@@H](C)O)C(C)C)C(C)C			1	1		
H-GIGKFLHSAKKFGKAFVGEIMNS-NH2	19	5	60	> 460	10	
H-KAAKKAAKAAKKAA-OH	> 256		> 525	> 670	47	
H-KAAKKAAKAAKKAAKAAKKAA-OH	8		> 440	> 1630	8	
H-KLAKKLA-OH	> 100	> 100			> 100	
H-KLAKKLAKLAKKLA-OH	6	3	> 272	> 750	6	
H-KLAKLAK-OH	> 95	> 95			> 95	
H-KLGKKLGKLGKKLG-OH	22			> 780	22	
H-KLGKKLGKLGKKLGKLGKKLG-OH	4	4	> 393	> 570	4	
